# In ChEMBL document CHEMBL1157229, “Phaeofurans and sorbicillin analogues from a fungicolous Phaeoacremonium species (NRRL 32148)” (2006):
# Activity calls are given as the source filed them. The rule behind the calls is not given here.
# Key:
# Candida albicans = test: Antifungal activity against Candida albicans ATCC 14053 at 200 ug/disk after 48 hrs by standard disk diffusion assay; assay type: functional, organism-based
# Fusarium verticillioides = test: Antifungal activity against Fusarium verticillioides NRRL 25457 at 200 ug/disk after 48 hrs by standard disk diffusion assay; assay type: functional, organism-based
# Outline: (§1)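 Compounds applied at 200 µg per disk. Read-out was the zone diameter (mm) around the disk at 48 h. Zones were scored as clear, partial clearing, or reduced sporulation of the fungus.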
# Escherichia coli = test: […] activity against Escherichia coli ATCC 25922 at 200 ug/disk after 48 hrs by standard disk diffusion assay; assay type: functional, organism-based
# Aspergillus flavus = test: Antifungal activity against Aspergillus flavus NRRL 6541 at 200 ug/disk after 48 hrs by standard disk diffusion assay; assay type: functional; conditions: for zone of inhibition at 200 µg/disc: NRRL 6541, 48 h, read-out: IZ; outline: as §1
# Staphylococcus aureus = test: […] activity against Staphylococcus aureus ATCC 29213 at 200 ug/disk after 48 hrs by standard disk diffusion assay; assay type: functional, organism-based
SMILES,Activity (Candida albicans),Activity (Fusarium verticillioides),Activity (Escherichia coli),Activity (Aspergillus flavus),Activity (Staphylococcus aureus),zone of inhibition at 200 µg/disc (Aspergillus flavus) [mm]
CCCC(O)[C@H]1OCC2=C1[C@@H](O)[C@H]1O[C@H]1[C@@H]2O (stereo partly drawn),inactive,inactive,inactive,inactive,inactive,
C/C=C/CCC(=O)c1cc(CO)c(OC)cc1O,,,,,,18
C/C=C/C=C/C(=O)c1cc(C=O)c(OC)cc1O,,,,,,40
O[C@@H]1c2cocc2[C@@H](O)[C@H]2O[C@H]21,inactive,inactive,inactive,inactive,inactive,
C/C=C/C=C/C(=O)c1cc(C)c(OC)cc1O,,,,inactive,,
